Laboratory results from ChEMBL document CHEMBL4330057, “Second generation of diazachrysenes: Protection of Ebola virus infected mice and mechanism of action” (Eur J Med Chem, 2019).
The source made the active and inactive calls. No cut-off for these calls is given here.

Experiments:
[1] = Toxicity in 6 hrs post fertilized zebrafish embryo assessed as teratogenic effect by measuring malformation of tail up to 50 uM up to 120 hrs post fertilization by inverted microscopic method; type: tissue-based, Danio rerio; conditions: in vivo
[2] = Toxicity in 6 hrs post fertilized zebrafish embryo assessed as teratogenic effect by measuring growth retardation up to 50 uM up to 120 hrs post fertilization by inverted microscopic method; design: species or system Danio rerio; conditions: in vivo
[3] = Toxicity in 6 hrs post fertilized zebrafish embryo assessed as teratogenic effect by measuring malformation of notochord up to 50 uM up to 120 hrs post fertilization by inverted microscopic method; type: tissue-based, Danio rerio; conditions: in vivo
[4] = biological target: Cathepsin B (Homo sapiens) (UniProt P07858); assay: Inhibition of cathepsin B activity in human HeLa cells at 2 uM after 12 hrs by magic red substrate based fluorescence assay; type: cell-based
Method in brief: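 HeLa cells were exposed to compound for 12 h, then given the Magic Red cathepsin B peptide reporter, washed, and imaged at Ex/Em 590/630. Total intensity and average area of red fluorescence were scored by high-content analysis. Eight wells per point, about 3000 cells/well, mean ± SD, three independent experiments.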

Ebolavirus [5] = assay: Antiviral activity against Ebolavirus H. sapiens-wt/1995/Kikwit-9510621 infected in human HeLa cells assessed as inhibition of viral infection at 2 uM treated simultaneously with viral infection and measured after 24 hrs by EboV GP immunostaining based high content imaging analysis; type: functional, organism-based
[6] = Selectivity index, ratio of CC50 for human HeLa cells to EC50 for Ebolavirus H. sapiens-wt/1995/Kikwit-9510621 infected in human HeLa cells; type: toxicity, cell-based; conditions: read-out: Ratio CC50/EC50
[7] = Toxicity in 6 hrs post fertilized zebrafish embryo assessed as teratogenic effect by measuring malformation of head up to 50 uM up to 120 hrs post fertilization by inverted microscopic method; type: tissue-based, Danio rerio; conditions: in vivo
HeLa [8] = assay: Induction of lysosomotropism in human HeLa cells infected with Ebolavirus assessed as expansion of acid compartments at 2 uM for 2 hrs by acridine orange staining based assay; type: functional, cell-based
Method in brief: (§1)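 HeLa cells were pretreated with compound for 2 h, then given acridine orange for 30 min and washed. Red AO fluorescence in acidic compartments was imaged, and total intensity and average area were scored by high-content imaging. Eight wells per point, about 3000 cells/well, mean ± SD, representative of three independent experiments.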

[9] = Toxicity in 6 hrs post fertilized zebrafish embryo assessed as teratogenic effect by measuring pericardial edema up to 50 uM up to 120 hrs post fertilization by inverted microscopic method; design: species or system Danio rerio; conditions: in vivo
[10] = Toxicity in 6 hrs post fertilized zebrafish embryo assessed as lethal effect on somite formation up to 50 uM up to 120 hrs post fertilization by inverted microscopic method; design: species or system Danio rerio; conditions: in vivo
[11] = Toxicity in 6 hrs post fertilized zebrafish embryo assessed as teratogenic effect by measuring scoliosis up to 50 uM up to 120 hrs post fertilization by inverted microscopic method; design: species or system Danio rerio; conditions: in vivo
[12] = Selectivity index, ratio of CC50 for HFF to EC50 for Ebolavirus H. sapiens-wt/1995/Kikwit-9510621 infected in human HeLa cells; type: toxicity, cell-based; conditions: read-out: Ratio CC50/EC50
[13] = Toxicity in 6 hrs post fertilized zebrafish embryo assessed as lethal effect on heart beat up to 50 uM up to 120 hrs post fertilization by inverted microscopic method; type: tissue-based, Danio rerio; conditions: in vivo
HeLa [14] = assay: Cytotoxicity against human HeLa cells at 50 uM after 2 hrs; type: cell-based
[15] = Selectivity index, ratio of LC50 for toxicity in transgenic zebrafish embryo assessed as mortality to EC50 for Ebolavirus H. sapiens-wt/1995/Kikwit-9510621; conditions: read-out: Selectivity Index
HeLa [16] = assay: Induction of lysosomotropism in human HeLa cells infected with Ebolavirus assessed as increase in red fluorescence at 2 uM for 2 hrs by acridine orange staining based assay; type: functional, cell-based; method in brief: as §1
[17] = Toxicity in 6 hrs post fertilized zebrafish embryo assessed as teratogenic effect by measuring yolk absorption up to 50 uM up to 120 hrs post fertilization by inverted microscopic method; design: species or system Danio rerio; conditions: in vivo
Ebolavirus [18] = assay: Antiviral activity against Ebolavirus H. sapiens-wt/1995/Kikwit-9510621 infected in human HeLa cells assessed as inhibition of viral infection pretreated for 2 hrs followed by viral infection and measured after 48 hrs by EboV GP immunostaining based high content imaging analysis; type: functional, organism-based; conditions: Orthoebolavirus, H. sapiens-wt/1995/Kikwit-9510621, HeLa; for EC50: read-out: EC50
[19] = Toxicity in 6 hrs post fertilized zebrafish embryo assessed as teratogenic effect by measuring malformation of eyes up to 50 uM up to 120 hrs post fertilization by inverted microscopic method; design: species or system Danio rerio; conditions: in vivo
HeLa [20] = assay: Inhibition of lysosome fusion with autophagosome in human HeLa cells harboring GFP-LC3 assessed as increase in GFP-LC3-2 clustering at 2 uM after 4 hrs; type: functional, cell-based
Method in brief: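 HeLa cells stably expressing GFP-LC3 were treated with compound for 4 h, then imaged. Total GFP clusters per cell were counted. Eight-well replicates, about 500 cells/well, mean ± SD, three independent experiments.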

[21] = Binding affinity to AGP (unknown origin) at compound to protein molar ratio of 1:20 after 10 mins by fluorescence spectral analysis; type: ADME; conditions: human, isolated protein
Method in brief: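 Protein fluorescence spectra recorded while compound was added in increasing amounts. Stern-Volmer binding constant (KSV) derived from the fluorescence change.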

[22] = Toxicity in 6 hrs post fertilized zebrafish embryo assessed as lethal effect on egg coagulation up to 50 uM up to 120 hrs post fertilization by inverted microscopic method; design: species or system Danio rerio; conditions: in vivo
HeLa [23] = assay: Inhibition of lysosome fusion with autophagosome in human HeLa cells harboring GFP-LC3 assessed as increase in GFP-LC3-2 clustering up to 50 uM after 6 hrs by Western blot analysis; type: functional, cell-based
Method in brief: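 HeLa cells were exposed to compound for 6 h, then lysed and analysed by Western blot.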

HeLa [24] = assay: Induction of lysosomotropism in human HeLa cells infected with Ebolavirus assessed as clustering of late endosomes/lysosomes in cytoplasm at 2 uM for 1 hr by Lysosensor DND189 staining based assay; type: functional, cell-based
Method in brief: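 HeLa cells treated 1 h (2 μM; bafilomycin A1 0.01 μM as control), then LysoSensor DND 189 for 10 min. Washed and imaged live at 443/505 nm (dye) and 405/450 nm (compound). Fluorescence intensity/area quantified. Mean ± SD of 8 wells, about 3000 cells each, three independent experiments.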

HeLa [25] = assay: Induction of lysosomotropism in human HeLa cells infected with Ebolavirus assessed as dense clustering in perinuclear region at 2 uM for 2 hrs by acridine orange staining based assay; type: functional, cell-based
Method in brief: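 HeLa cells pretreated 2 h, then acridine orange for 30 min, washed and imaged. Total intensity and average area of acridine orange fluorescence quantified by high-content imaging. Mean ± SD of 8 wells, about 3000 cells each, three independent experiments.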

Ebolavirus [26] = assay: Antiviral activity against Ebolavirus H. sapiens-wt/1995/Kikwit-9510621 infected in HFF assessed as inhibition of viral infection pretreated for 2 hrs followed by viral infection and measured after 48 hrs by EboV GP immunostaining based high content imaging analysis; type: functional, organism-based; conditions: Orthoebolavirus
[27] = Toxicity in 6 hrs post fertilized zebrafish embryo assessed as teratogenic effect by measuring effect on heart beat frequency up to 50 uM up to 120 hrs post fertilization by inverted microscopic method; design: species or system Danio rerio; conditions: in vivo
[28] = biological target: Procathepsin L (Homo sapiens) (UniProt P07711); assay: Inhibition of cathepsin L activity in human HeLa cells at 2 uM after 6 hrs by HCA; type: cell-based
Chain of Procathepsin L (Homo sapiens) (P07711 114-333 limits assumed): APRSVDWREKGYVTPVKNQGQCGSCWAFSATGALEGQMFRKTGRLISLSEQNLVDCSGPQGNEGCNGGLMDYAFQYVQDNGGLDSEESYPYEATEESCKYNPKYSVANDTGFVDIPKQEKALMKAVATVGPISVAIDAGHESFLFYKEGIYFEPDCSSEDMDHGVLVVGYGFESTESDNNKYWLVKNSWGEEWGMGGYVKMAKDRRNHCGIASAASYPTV

Cl.Cl.Cl.Cl.c1cc(NCCN2CCOCC2)c2ccc3c(ccc4c(NCCN5CCOCC5)ccnc43)c2n1
Activity [1]: Non-Toxic | Activity [2]: Non-Toxic | Activity [3]: Non-Toxic | inhibition [4]: Active | Activity (Ebolavirus [5]): Active | selectivity ratio [6]: > 28.5 | Activity [7]: Non-Toxic | Activity (HeLa [8]): Active | Activity [9]: Non-Toxic | Activity [10]: Non-Toxic | Activity [11]: Non-Toxic | selectivity ratio [12]: > 36.5 | Activity [13]: Non-Toxic | Activity (HeLa [14]): Toxic | selectivity ratio [15]: 70 to 100 | Activity (HeLa [16]): inactive | Activity [17]: Non-Toxic | EC90 (Ebolavirus [18]): < 5000 nM | EC50 (Ebolavirus [18]): 700 nM | Activity [19]: Non-Toxic | inhibition (HeLa [20]): Active | KSV [21]: 8.12 ×10⁴ /M | Activity [22]: Non-Toxic | inhibition (HeLa [23]): Active | Activity (HeLa [24]): Active | Activity (HeLa [25]): Active | EC50 (Ebolavirus [26]): 550 nM | EC90 (Ebolavirus [26]): 1360 nM | Activity [27]: Non-Toxic | inhibition [28]: Active

Cl.Cl.Cl.Cl.c1cc(NCCCCN2CCOCC2)c2ccc3c(ccc4c(NCCN5CCOCC5)ccnc43)c2n1
Activity [1]: Non-Toxic | Activity [2]: Non-Toxic | Activity [3]: Non-Toxic | inhibition [4]: Active | Activity (Ebolavirus [5]): Active | selectivity ratio [6]: 30 | Activity [7]: Non-Toxic | Activity (HeLa [8]): Active | Activity [9]: Non-Toxic | Activity [10]: Non-Toxic | Activity [11]: Non-Toxic | selectivity ratio [12]: 11.2 | Activity [13]: Non-Toxic | Activity (HeLa [14]): Toxic | selectivity ratio [15]: 70 to 100 | Activity (HeLa [16]): inactive | Activity [17]: Non-Toxic | EC90 (Ebolavirus [18]): 850 nM | EC50 (Ebolavirus [18]): 260 nM | Activity [19]: Non-Toxic | inhibition (HeLa [20]): Active | KSV [21]: 6.12 ×10⁴ /M | Activity [22]: Non-Toxic | inhibition (HeLa [23]): Active | Activity (HeLa [24]): Active | Activity (HeLa [25]): Active | EC50 (Ebolavirus [26]): 210 nM | EC90 (Ebolavirus [26]): 780 nM | Activity [27]: Non-Toxic | inhibition [28]: Active
